From ChEMBL document CHEMBL1124493, “Synthesis and tumor uptake of 5-82Br- and 5-131I-labeled 5-halo-1-(2-fluoro-2-deoxy-beta-D-ribofuranosyl)uracils” (J Med Chem, 1989)

Test system: Nucleic Acid
Test: Incorporation of compound into DNA of human and mammalian cells, by replacing thymidine
Assay type: functional

Row | Compound | Replacement
1 | O=c1[nH]c(=O)n([C@H]2C[C@H](O)[C@@H](CO)O2)cc1Br [BROXURIDINE] | 43%

Species: Mus musculus
Test: Inhibition constant for influx competition with [6-3H]thymidine in mouse erythrocytes
Assay type: functional
How it was run: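 Freshly harvested mouse erythrocytes were exposed to various concentrations of test nucleoside and [6-3H]thymidine, and zero-trans thymidine influx was measured. Extracellular [6-3H]thymidine was measured over time by liquid scintillation counting of aliquots. The Ki for competition at the nucleoside transporter was derived by previously described methods.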

Row | Compound | Ki
2 | O=c1ccn([C@@H]2O[C@H](CO)[C@@H](O)[C@H]2F)c(=O)[nH]1 | 120 µM
3 | Cc1cn([C@H]2C[C@H](O)[C@@H](CO)O2)c(=O)[nH]c1=O [DOXRIBTIMINE] | 80 µM

Further compounds by falling Ki, results first:

Row | Ki | Compound
4 | 210 µM | O=c1[nH]c(=O)n([C@H]2C[C@H](O)[C@@H](CO)O2)cc1I [IDOXURIDINE]
5 | 140 µM | O=c1[nH]c(=O)n([C@H]2C[C@H](O)[C@@H](CO)O2)cc1Br [BROXURIDINE]
6 | 130 µM | O=c1ccn([C@H]2C[C@H](O)[C@@H](CO)O2)c(=O)[nH]1 [DEOXYURIDINE]
